Common to all, as to assay type: functional, organism-based
The test system of assay [1] is Leishmania major. In words: Antileishmanial activity against promastigotes of Leishmania major […] by MTT assay. An outline of the steps: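 Promastigotes of L. major vaccine strain MRHO/IR/75/ER were used. Two or more independent experiments were run in triplicate. IC50 was obtained by linear regression and reported as the mean. Meglumine antimonate served as the standard drug.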
In general terms: Tetrazolium dyes change colour on reduction, which living cells bring about.

For assay [2], the system named is Leishmania major. Kind of assay: Antiamastigote activity against Leishmania major MHOM/1L/80/ER amastigotes infected in mouse primary peritoneal macrophages assessed as decrease in number of intracellular amastigotes per macrophage after 24 hrs using Giemsa staining. A digest of the protocol:
(§1)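 Mouse peritoneal macrophages on glass coverslips at 1 × 10^6/well were infected for 2 h with stationary-phase promastigotes in RPMI (2 × 10^6/well, 3 parasites per macrophage). Extracellular parasites were washed off, then compound-containing medium was added for 24 h. Cells were methanol-fixed and Giemsa-stained, with 100 cells counted per well. Two experiment sets were run.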

The subject of assay [3] is Leishmania major. Kind of assay: Antiamastigote activity against Leishmania major MHOM/1L/80/ER amastigotes infected in mouse primary peritoneal macrophages assessed as infectivity index after 24 hrs using Giemsa staining. A digest of the protocol:
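Macrophage infection and treatment were as for the amastigote counts: 1 × 10^6 peritoneal macrophages/well, infected 2 h at 3 promastigotes per cell, washed, then drug exposure for 24 h. Giemsa staining after methanol fixation, 100 cells examined per well. Infectivity index = % macrophages with at least one intracellular parasite × mean parasites per infected macrophage. Two experiment sets.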

Assay [4] deals with Leishmania major. In words: Antiamastigote activity against Leishmania major MHOM/1L/80/ER amastigotes infected in mouse primary peritoneal macrophages assessed as percentage of macrophage infectivity after 24 hrs using Giemsa staining. A digest of the protocol: as §1

Calls of active or inactive are those of the source. The calls are words filed in the database; no cut-off is given here.

Broadly, the IC50 is the midpoint of a concentration-inhibition curve. Read a high IC50 as lower potency. For `O=[N+]([O-])c1ccc(-c2nnc(NCc3cn(Cc4ccc(Cl)cc4)nn3)s2)o1`, in the assay on Leishmania major [1] (Leishmania major), 88.8 µM corresponded to half-maximal inhibition (IC50).
Take `O=[N+]([O-])c1ccc(-c2nnc(NCc3cn(Cc4ccccc4Cl)nn3)s2)o1`: the result in the assay on Leishmania major [2], in the assay with Leishmania major [3] and in the assay on Leishmania major [4] was Active. This compound came in with an IC50 in the assay with Leishmania major [1] (Leishmania major) of 18.9 µM.
On to `Cc1ccccc1Cn1cc(CNc2nnc(-c3ccc([N+](=O)[O-])o3)s2)nn1`, for which the IC50 in the assay on Leishmania major [1] (Leishmania major) was found to be 25.2 µM.
As to `O=[N+]([O-])c1ccc(-c2nnc(NCc3cn(Cc4ccccc4F)nn3)s2)o1`, the outcome in the assay on Leishmania major [2], with Leishmania major [3] and in the assay with Leishmania major [4] was Active. In the assay with Leishmania major [1] (Leishmania major), this compound yielded an IC50 of 19 µM.
`O=[N+]([O-])c1ccc(-c2nnc(NCc3cn(Cc4ccc(F)cc4)nn3)s2)o1`: the result in the assay with Leishmania major [2], in the assay on Leishmania major [3] and in the assay on Leishmania major [4] was Active. Besides, in the assay with Leishmania major [1] (Leishmania major), the IC50 was 21.4 µM.
Regarding `O=[N+]([O-])c1ccc(-c2nnc(NCc3cn(Cc4c(F)cccc4Cl)nn3)s2)o1`, the result with Leishmania major [2], with Leishmania major [3] and with Leishmania major [4] was Active. This compound also yielded an IC50 in the assay on Leishmania major [1] (Leishmania major) of 17.4 µM.
For the compound `O=[N+]([O-])c1ccc(-c2nnc(NCc3cn(Cc4ccc(Cl)cc4Cl)nn3)s2)o1`, the result with Leishmania major [2], in the assay on Leishmania major [3] and in the assay on Leishmania major [4] was Active. Also, the midpoint of inhibition in the assay on Leishmania major [1] (Leishmania major), the IC50, lay at 19.9 µM.
In turn, `O=[N+]([O-])c1ccc(-c2nnc(NCc3cn(Cc4cccc(Cl)c4)nn3)s2)o1` returned an IC50 in the assay on Leishmania major [1] (Leishmania major) of 108 µM.
As to `Cc1cccc(Cn2cc(CNc3nnc(-c4ccc([N+](=O)[O-])o4)s3)nn2)c1`, the outcome with Leishmania major [2], in the assay on Leishmania major [3] and in the assay with Leishmania major [4] was Active. Also, half-maximal inhibition in the assay on Leishmania major [1] (Leishmania major) (IC50) required 21.9 µM.
Regarding `O=[N+]([O-])c1ccc(Cn2cc(CNc3nnc(-c4ccc([N+](=O)[O-])o4)s3)nn2)cc1`, the IC50 with Leishmania major [1] (Leishmania major) is 32.7 µM.
For `O=[N+]([O-])c1ccc(-c2nnc(NCc3cn(Cc4ccccc4)nn3)s2)o1`, the outcome in the assay with Leishmania major [2], in the assay on Leishmania major [3] and in the assay with Leishmania major [4] was Active. The compound also displayed a 50% inhibitory concentration (IC50) in the assay on Leishmania major [1] (Leishmania major) of 19.6 µM.
As to `O=[N+]([O-])c1ccc(-c2nnc(NCc3cn(Cc4ccc(Cl)c(Cl)c4)nn3)s2)o1`, half-maximal inhibition in the assay on Leishmania major [1] (Leishmania major) (IC50) was put at 132 µM.
Same read-out and setting: in the case of `O=[N+]([O-])c1ccc(-c2nnc(NCc3cn(Cc4cccc(Cl)c4Cl)nn3)s2)o1` it was 104 µM.
Turning to `Cc1ccc(Cn2cc(CNc3nnc(-c4ccc([N+](=O)[O-])o4)s3)nn2)cc1`, the outcome in the assay on Leishmania major [2], in the assay with Leishmania major [3] and in the assay with Leishmania major [4] was Active. In the assay with Leishmania major [1] (Leishmania major), this compound came in with an IC50 of 12.2 µM.
With MEGLUMINE ANTIMONATE, 68300 µM corresponded to half-maximal inhibition in the assay with Leishmania major [1] (IC50).

(Values after ChEMBL document CHEMBL1949504, “Synthesis and anti-leishmanial activity of 5-(5-nitrofuran-2-yl)-1,3,4-thiadiazol-2-amines containing N-[(1-benzyl-1H-1,2,3-triazol-4-yl)methyl] moieties” (Eur J Med Chem, 2012).)
